Where two headings read alike, the source gives them in different places.
Experiments:
[1] = molecular target: T1, DUSP5 PD (Homo sapiens, UniProt Q16690); assay: Spectral analysis of other xanthene dyes binding to DUSP5 PD protein; settings: 4 μM compound, 4 μM protein
T1 sequence (Q16690 178-319 limits assumed): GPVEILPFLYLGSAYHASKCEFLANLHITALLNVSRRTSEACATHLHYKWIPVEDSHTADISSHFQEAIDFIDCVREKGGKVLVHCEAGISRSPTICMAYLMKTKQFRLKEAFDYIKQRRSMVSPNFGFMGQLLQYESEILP
How it was run: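 Each test compound at 4 μM in assay buffer, without or with 1 mM DTT, in 2 mL quartz cuvettes. Absorbance was scanned at 1 nm intervals from 400 to 600 nm. DUSP5 PD was then added to a final 4 μM and the sample rescanned. Blanks were buffer with or without DTT, plus buffer with 4 μM protein. Spectra without protein were subtracted from spectra with protein to give difference spectra.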

[2] = molecular target: T1, DUSP5 PD; assay: Reaction progress curve analysis of irreversible DUSP5 PD inactivation; assay type: biochemical; settings: for fold less effective than merbromin (time-dependent inhibition): absence of DTT
[3] = molecular target: T2, GST-DUSP5 (full length DUSP5, pERK substrate) (Homo sapiens, UniProt Q16690); assay: In vitro ERK dephosphorylation Western blot assay; assay type: biochemical
T2 sequence (Q16690 1-384): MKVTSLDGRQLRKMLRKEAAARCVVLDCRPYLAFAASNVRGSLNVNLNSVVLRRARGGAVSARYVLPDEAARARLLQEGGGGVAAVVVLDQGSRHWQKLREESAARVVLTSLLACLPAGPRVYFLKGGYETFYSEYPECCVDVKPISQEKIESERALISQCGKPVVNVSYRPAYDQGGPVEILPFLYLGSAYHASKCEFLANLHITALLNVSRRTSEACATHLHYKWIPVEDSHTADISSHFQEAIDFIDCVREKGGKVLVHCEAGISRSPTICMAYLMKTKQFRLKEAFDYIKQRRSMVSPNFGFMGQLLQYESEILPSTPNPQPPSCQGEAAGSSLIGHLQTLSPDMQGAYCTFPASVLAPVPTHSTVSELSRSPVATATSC

[4] = tested on: ulcerative hemangioma; settings: topical use in the clinic; cited from earlier work
[5] = molecular target: T1, DUSP5 PD; assay: DUSP5 phosphatase domain pNPP assay, IC50 from initial velocities; assay type: biochemical
How it was run: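 Recombinant DUSP5 phosphatase domain in 100 mM Tris, 100 mM NaCl, 5 mM MgCl2, pH 7.5, without or with 1 mM DTT, using 5 mM pNPP (near Km). Compound was serially diluted and enzyme added from a 25 μM stock. After 0, 30 or 60 min dark incubation, A405 was read every 30 s for 10 min at 25°C. Blank-subtracted slopes were normalised to vehicle controls and fitted to equation 2. Three or four trials of triplicate wells.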

[6] = Nephelometry; assay type: physicochemical; settings: assay buffer pH 7.5 without vs with 1 mM DTT
How it was run: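 Aggregation was tested in 96-well plates using substrate-free assay buffer at pH 7.5, without or with 1 mM DTT. Serially diluted compound was added to give final concentrations of 1–100 μM or 1–300 μM, depending on compound.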

[7] = cited from earlier work
[8] = molecular target: T1, DUSP5 PD; assay: Steady-state competitive inhibition kinetics; assay type: biochemical; settings: vs pNPP
How it was run: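 Initial DUSP5 PD velocities were measured across 3–81 mM pNPP and 0–30 μM test compound, in assay buffer with 1 mM DTT. The data were fitted globally to a steady-state competitive inhibition model (equation 5), giving Vmax, Km and Ki ± SE.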

[9] = molecular target: T3, GST-DUSP5 (Homo sapiens, UniProt Q16690); assay: Prestwick drug library pNPP enzyme assay screen; assay type: biochemical; settings: 50 μM drug, 5 mM pNPP
T3 sequence (Q16690 178-319 limits assumed): T1 sequence (Q16690 178-319 limits assumed)

[10] = molecular target: T1, DUSP5 PD; assay: Binding of rose bengal to DUSP5 PD by UV-Vis spectral titration; settings: read-out: Kd for binding to DUSP5; as printed in abstract/highlights
How it was run: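 Final protein was 0, 1.0, 2.0 and 3.0 μM with 1.08 μM compound, or 0–2.5 μM in 0.5 μM steps with 3.25 or 6.5 μM compound. Absorbance differences were fitted hyperbolically (equation 8) against total protein to obtain Absmax. Fractional absorbance was plotted versus total protein.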

[11] = molecular target: T1, DUSP5 PD; assay: LED illumination kinetic studies; assay type: biochemical; settings: 555 nm LED, 30 min, 825 lux
How it was run: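 Samples of 4 mL containing 1 μM DUSP5 PD and 0, 1, 2 or 3.5 μM test compound were prepared at 20°C under <1 lux. They were then treated for 30 min, illuminated or light-shielded. Aliquots of 190 μL were started with pNPP (final 0, 3, 9, 27 mM), four replicates each, plated under <1 lux. A405 was read every 30 s for 10 min at 25°C. Initial velocities were globally fitted to the noncompetitive models (equations 6, 7).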

[12] = molecular target: T1, DUSP5 PD; assay: Headspace gas sparging kinetic studies; assay type: biochemical; settings: 1 μM rose bengal, illuminated 15 min
How it was run: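 Borosilicate tubes held 4 mL assay buffer with 1 μM DUSP5 PD, without or with 1 μM test compound. They were prepared shielded from light, stoppered and kept on ice. Ultrapure air, nitrogen or oxygen was passed through the headspace at 2.5 L/min by needle. Controls: enzyme without compound under room air. After illumination, pNPP hydrolysis was read at 405 nm every 30 s for 10 min at 25°C in 96-well plates, background-subtracted and converted to p-nitrophenolate.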

[13] = molecular target: T1, DUSP5 PD; assay: Incandescent bulb kinetic studies, noncompetitive inhibition models; assay type: biochemical
How it was run: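 DUSP5 PD (final 1 μM) in 100 mM Tris pH 7.5, 100 mM NaCl, 5 mM MgCl2, 1 mM DTT, precooled to 4°C. Incubated in glass tubes with test compound (1 mM aqueous stock, light-protected), either light-limited or under incandescent illumination. Substrate was 3, 9 or 27 mM pNPP, with pNPP-only background subtraction. Initial velocities came from linear fits of p-nitrophenolate (ε 18,000). Fits were global noncompetitive models: a single Ki (equation 6), or slope Kis and intercept Kii (equation 7).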

[14] = with 1 mM DTT, summary of data sets (Table 2)
[15] = without DTT, summary of data sets (Table 2)
[16] = IC50 against DUSP5 PD activity, with 1 mM DTT, 30 min incubation, mean ± SD
[17] = IC50 against DUSP5 PD activity, with 1 mM DTT, 60 min incubation, mean ± SD
[18] = IC50 against DUSP5 PD activity, without DTT, 30 min incubation, mean ± SD
[19] = IC50 against DUSP5 PD activity, without DTT, 60 min incubation, mean ± SD
[20] = without DTT, fit shown in Fig. 5c/6c
[21] = without DTT, fit of kobs replot to equation 4 (Fig. 5c/6c)

Compound	spectral shift upon addition of DUSP5 PD protein ([1]; with 1 mM DTT)	spectral shift upon addition of DUSP5 PD protein ([1]; without DTT)	Inhibitor mechanism (irreversible inactivation) ([2]; with 1 mM DTT)	kinact/KI [2, 14]	Inhibitor mechanism (irreversible inactivation) ([2]; without DTT)	kinact/KI [2, 15]	inhibitory activity with DUSP5 in library screen [9]	also measured
O=C1OC2(c3cc(Br)c(O)cc3Oc3cc(O)c(Br)cc32)c2ccccc21 [2’,7’-dibromofluorescein]	shifted slightly	shifted slightly	single-step	0.84 ± 0.07 M⁻¹ s⁻¹	single-step	2.40 ± 0.48 M⁻¹ s⁻¹		
O=C1OC2(c3cc(Cl)c(O)cc3Oc3cc(O)c(Cl)cc32)c2ccccc21 [2’,7’-dichlorofluorescein]	no spectral differences	no spectral differences	single-step	0.14 ± 0.02 M⁻¹ s⁻¹	single-step	0.41 ± 0.06 M⁻¹ s⁻¹		
O=C1OC2(c3ccccc31)c1cc(Br)c(O)c(Br)c1Oc1c2cc(Br)c(O)c1Br [Eosin Y, 2’,4’,5’,7’-tetrabromofluorescein]	not diminished	spectrally shifted	single-step	0.9 ± 0.13 M⁻¹ s⁻¹	two-step	6.06 ± 2.43 M⁻¹ s⁻¹		IC50 [3]: 12.7 ± 3 µM; efficacy in ulcerative hemangioma patients [4]: showed efficacy; IC50 [5, 16]: > 100 µM; IC50 [5, 17]: > 100 µM; IC50 [5, 18]: 63.3 ± 6.9 µM; IC50 [5, 19]: 37.6 ± 4.5 µM; Ki [2]: 43 µM; kinact [2]: 0.0002 s⁻¹; fold less effective than merbromin (time-dependent inhibition) [2]: roughly 10 fold; kinact/KI [2, 20]: 6.6 M⁻¹ s⁻¹; effect of DTT addition on compound aggregation [6]: little effect; LD50 [7]: > 10 mmol/kg
O=C1OC2(c3ccccc31)c1cc(I)c(O)c(I)c1Oc1c2cc(I)c(O)c1I [Erythrosin B, 2’,4’,5’,7’-tetraiodofluorescein]	not diminished	spectrally shifted	single-step	4.13 ± 0.13 M⁻¹ s⁻¹	single-step	4.65 ± 0.71 M⁻¹ s⁻¹		steady-state inhibition mechanism [8]: competitive inhibitor; fold less effective than merbromin (time-dependent inhibition) [2]: roughly 10 fold
CN1CCC2(C)c3cc(O)ccc3N(C)C12.O=C(O)/C=C/C(=O)O (centres unmarked) [Eseroline fumarate salt]							showed inhibitory activity	
O=C1OC2(c3ccc(O)cc3Oc3cc(O)ccc32)c2ccccc21 [Fluorescein]	no spectral differences	no spectral differences						IC50 [5]: > 300 µM; IC50 [5, 16]: > 300 µM; IC50 [5, 17]: > 300 µM; IC50 [5, 18]: > 300 µM; IC50 [5, 19]: > 300 µM; inhibition of DUSP5 PD activity ([5]; concentrations up to 300 μM): did not inhibit
N[C@@H](Cc1ccc(O)c(O)c1)C(=O)O [Levodopa]							showed inhibitory activity	
CN(C)[C@@H]1C(O)=C(C(=O)NCNCCCC[C@H](N)C(=O)O)C(=O)[C@@]2(O)C(O)=C3C(=O)c4c(O)cccc4[C@@](C)(O)[C@H]3C[C@@H]12 [Lymecycline]							showed inhibitory activity	
O=C([O-])c1ccccc1-c1c2cc(Br)c(=O)cc-2oc2[c]([Hg+])c([O-])c(Br)cc12.[Na+].[Na+].[OH-] [Merbromin, 2’,7’-dibromo-5’-[hydroxy-mercurio]-fluorescein]	blunted	largest spectral shift	single-step	6.22 ± 0.74 M⁻¹ s⁻¹	two-step	47.08 ± 4.66 M⁻¹ s⁻¹	showed inhibitory activity	rank in secondary assay of pERK dephosphorylation among 8 screen hits ([3]; non-cell based western blot): most potent inhibitor; kinact/KI (slope of linear fit) ([2]; with 1 mM DTT, fit shown in Fig. 5c/6c): 6.0 M⁻¹ s⁻¹; kinact/KI (slope from the data fit) ([2]; with DTT, Fig. 5c): 6.0 M⁻¹; fold decrease of kinact/KI in the presence of DTT ([2]; with vs without DTT): 7.6 fold; Ki [2, 21]: 33 µM; kinact [2, 21]: 0.0014 s⁻¹; kinact/KI [2, 20]: 42.4 M⁻¹ s⁻¹; kinact/KI ([2]; without DTT, summary of data sets (Table 2), listed as merbromin): 47 M⁻¹ s⁻¹; effect of DTT addition on compound aggregation [6]: little effect
COc1cc(NC(C)CCCN)c2ncccc2c1 (centres unmarked) [Primaquine diphosphate]							showed inhibitory activity	
CC[N+](C)(CC)CCC[n+]1c(-c2ccccc2)c2cc(N)ccc2c2ccc(N)cc21.[I-].[I-] [Propidium iodide]							showed inhibitory activity	
O=C(O)c1c(Cl)c(Cl)c(Cl)c(Cl)c1-c1c2cc(I)c(=O)c(I)c-2oc2c(I)c(O)c(I)cc12 [Rose Bengal, 4,5,6,7-tetrachloro-2’,4’,5’,7’-tetraiodofluorescein]								Kd [10]: 0.69 µM; Ki of LED-illuminated samples relative to samples incubated in the dark [11]: about half; DUSP5 PD enzyme activity, oxygen-gassed vs other conditions [12]: significantly lower activities; DUSP5 PD enzyme velocity, nitrogen-gassed vs compressed air or oxygen [12]: significantly higher velocities; Kii, intercept inhibition constant (two Ki noncompetitive model, equation 7) ([13]; 15 min dark incubation): 2.25 ± 0.10 µM; Kii, intercept inhibition constant (two Ki noncompetitive model, equation 7) ([13]; 15 min light exposure): 0.55 ± 0.02 µM; steady-state inhibition mechanism ([13]; vs pNPP): noncompetitive inhibitor
O.O=C1C(O)=C(O)C(=O)C(O)=C1O [Tetrahydroxy 1,4-quinone monohydrate]							showed inhibitory activity	
Anthracin							showed inhibitory activity	
Cyanocobalamin							showed inhibitory activity	

From article PMC6910256 (Journal of photochemistry and photobiology. A, Chemistry, 2019)
